This note sets out measurements from PubChem BioAssay.

Calls of active or inactive are those of the source.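 Rule for the calls, unless noted: active = inhibition above 20% together with a positive visual image hit; inconclusive = visual image hit but inhibition not above 20%; inactive = no visual image hit.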

Experiment [1] is described as follows: inhibitors of TNFa-induced NFkB p65 translocation, primary screen, imaging, HUVEC, MLSMR starter and 10KST1 sets (AID 438).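 For inhibition: signal is the nuclear over cytoplasmic p65 intensity ratio per well.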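 Note: compound added about 3h40 before a 20 min TNFalpha stimulation.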 To be noted: HUVEC TNFa-induced p65 nuclear translocation; cell count: measured here: nuclei count (cytotoxicity indicator), at 2.08 µM; inhibition: at 2 µM, stronger effect = higher value, 0% TNFa-plus-vehicle, 100% no-TNFa wells.
The nature of experiment [2]: inhibitors of mutant huntingtin aggregation, primary screen, imaging, exon1htt(103Q)mCFP cells, high-content imaging (AID 483;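 active = visual image review flags a hit and inhibition of aggregation exceeds 20%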;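 note: compound exposure lasted 3 days before fixation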;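 for nuclei count: percent of the per-plate median nuclei count of sample wells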). To be noted: exon1htt(103Q)mCFP cell line, aggregate imaging, at 2 µM; inhibition of aggregation: stronger effect = higher value; nuclei count: measured here: cell count, toxicity.
Experiment [3] is described as follows: inhibitors of E-selectin induction by TNFa, primary screen, imaging, HUVEC, immunofluorescence, MLSMR starter and 10KST1 sets (AID 487;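 active = visually confirmed hit in the image check and inhibition above 20%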;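 for inhibition: signal is fraction of cell area covered by stained E-selectin grains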;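 for nuclei count: 100% = median nuclei count of all wells on the same plate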). To be noted: HUVEC TNFalpha-induced E-selectin immunofluorescence imaging, at 2 µM; inhibition: stronger effect = higher value; nuclei count: measured here: cell number, toxicity.
Experiment [4] concerns the target Voltage-gated potassium channel subunit beta-2 (Rattus norvegicus) (UniProt P62483). Kind of experiment: KvBeta enzyme negative modulators, primary screen, biochemical, NADPH fluorescence (AID 622;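 active = fluorescence slope higher than the sample average by over 3 SD, cut at about -0.22 in these data, passing the limit was not always enough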;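 note: slope of raw intensity against log time taken from 70 to 1610 s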). The settings on record: recombinant KvBeta, 4-cyanobenzaldehyde reduction, at 10 µM, stronger effect = higher value.
Experiment [5] has the same target. The experiment in a line: KvBeta positive modulators, primary screen, biochemical, NADPH fluorescence (AID 623;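 active = NADPH fluorescence slope more negative than the mean of all samples by about 3 SD, 99.7% confidence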;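 note: fluorescence intensity change per second fitted from 20 to 320 s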). The settings on record: Recombinant KvBeta, NADPH fluorescence decrease slope, 10 min; at 10 µM; stronger effect = lower value.
Experiment [6] addresses Muscarinic acetylcholine receptor M4 (Homo sapiens) (UniProt P08173). The experiment in a line: compounds altering M4/GIRK thallium flux, either direction, primary screen, M4 allosteric agonist project, cell-based, HEK293 M4/GIRK, BTC-AM (AID 625;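 active = fluorescence slope after compound addition differing from the mean of all tested samples at 99.7% confidence, mostly higher but some lower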;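 note: thallium influx through GIRK channels coupled to M4 in HEK293 cells with BTC-AM dye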). The settings on record: at 10 µM, actives lie on both sides. Summed up:
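Material: HEK293 cells with M4 receptor and GIRK channels; Times: cells overnight at 37 °C, BTC-AM loading 1 h, reads 2 min total; Technique: kinetic BTC-AM fluorescence sampled at 1 Hz, 10 s pre-addition baseline; Read-out basis: slope over 15–24 s of trace normalized to starting intensity; Controls: carbachol positive, DMSO negative.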

Experiment [7] in a line: inhibitors of Sendai virus-induced IRF3 signaling, primary screen, TLR/RLR signaling modifier project, cell-based, Sendai virus stimulus, luciferase, 10K MLSCN set (AID 602276;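 active = inhibition at or above 50% at 10 µM; inactive = inhibition below 50%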;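 note: firefly luciferase from ISG56 promoter only with Renilla not read in this screen; 0% = Sendai virus plus DMSO and 100% = medium plus DMSO without virus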). To be noted: HEK293 RL24 IRF3 luciferase reporter, at 10 µM, stronger effect = higher value.
The nature of experiment [8]: inhibitors of poly I:C-induced TLR3 signaling, primary screen, cell-based, poly I:C stimulus, luciferase, 10K MLSCN set (AID 602277;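 active = inhibition of the reporter signal at or above 50%; inactive = inhibition below 50%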). To be noted: HEK293-TLR3 RL24 IRF3 luciferase reporter, at 10 µM, stronger effect = higher value. In general terms: Reporter assays use an easily measured gene product as a stand-in for the process of interest.

Sequence of Muscarinic acetylcholine receptor M4 (Homo sapiens) (P08173 whole entry, looked up): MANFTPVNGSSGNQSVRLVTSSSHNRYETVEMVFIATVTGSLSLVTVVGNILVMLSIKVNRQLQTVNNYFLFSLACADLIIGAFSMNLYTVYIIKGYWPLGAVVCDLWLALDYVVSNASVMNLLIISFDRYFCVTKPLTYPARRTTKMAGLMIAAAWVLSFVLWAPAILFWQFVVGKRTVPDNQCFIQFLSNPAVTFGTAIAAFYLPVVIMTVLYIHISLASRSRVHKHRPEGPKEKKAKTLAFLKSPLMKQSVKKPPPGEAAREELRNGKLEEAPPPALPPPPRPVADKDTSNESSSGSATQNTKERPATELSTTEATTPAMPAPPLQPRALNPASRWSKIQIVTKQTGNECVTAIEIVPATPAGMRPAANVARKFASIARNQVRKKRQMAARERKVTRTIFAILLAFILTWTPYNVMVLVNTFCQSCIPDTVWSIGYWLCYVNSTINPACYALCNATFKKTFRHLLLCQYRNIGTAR
Sequence of Voltage-gated potassium channel subunit beta-2 (Rattus norvegicus) (P62483 whole entry, looked up): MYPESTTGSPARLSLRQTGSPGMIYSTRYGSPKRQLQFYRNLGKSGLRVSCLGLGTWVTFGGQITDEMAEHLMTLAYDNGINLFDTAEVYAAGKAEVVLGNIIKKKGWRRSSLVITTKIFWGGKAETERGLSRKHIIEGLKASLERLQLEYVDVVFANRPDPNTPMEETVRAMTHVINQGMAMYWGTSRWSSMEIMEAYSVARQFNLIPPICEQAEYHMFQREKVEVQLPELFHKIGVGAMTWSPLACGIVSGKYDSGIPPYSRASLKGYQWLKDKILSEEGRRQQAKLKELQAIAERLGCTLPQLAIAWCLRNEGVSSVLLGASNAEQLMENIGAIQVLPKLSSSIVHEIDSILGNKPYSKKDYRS

One may read the inhibition as the drop in the measured response relative to a control, in per cent. In the case of `Nc1nc(-c2ccc(Cl)cc2)cc(C(F)(F)F)n1`, in experiment [1], the cell count was 439. In addition, the inhibition is 2.1% (inactive) in experiment [1], -16.4% (inactive) in experiment [3], 1.69% (inactive) in experiment [7] and -12.7% (inactive) in experiment [8]. Moreover, the inhibition of aggregation in experiment [2] was 4.9% (inactive). The nuclei count in experiment [2] was found to be 103%; in experiment [3], 109%. In addition, the results for the fluorescence slope in experiment [4] and in experiment [6] were -0.582 (inactive) and 0.00927 (inactive), respectively. In addition, the NADPH fluorescence slope in experiment [5] was -1.9e-07 (inactive).
In the case of `COc1ccc(-n2cc(-c3ccccc3)c3c(N4CCN(CCO)CC4)ncnc32)cc1`, the cell count in experiment [1] came to 568. In addition, the inhibition in experiment [1] was -26.5% (inactive); in experiment [3] it was -29.3% (inactive); in experiment [7], 13.2% (inactive); in experiment [8], 25.2% (inactive). Besides, the inhibition of aggregation in experiment [2] was 3.6% (inactive). Besides, the nuclei count is 102% in experiment [2] and 99.1% in experiment [3]. In addition, the fluorescence slope is -0.519 (inactive) in experiment [4] and 0.003 (inactive) in experiment [6]. The NADPH fluorescence slope in experiment [5] is -6.1e-07 (inactive).
Turning to `COCn1c(COc2ccccc2)nc2ccccc21`, the cell count in experiment [1] stood at 478. The inhibition in experiment [1] is 9.6% (inactive); in experiment [3], 29% (inactive); in experiment [7] it was -20.6% (inactive); in experiment [8] it was -112% (inactive). Moreover, the inhibition of aggregation in experiment [2] is -10.6% (inactive). Also, the values for the nuclei count in experiment [2] and in experiment [3] were 114% and 123%, respectively. Besides, the figures for the fluorescence slope in experiment [4] and in experiment [6] were -0.248 (inactive) and 0.00599 (inactive), respectively. Further, in experiment [5], the NADPH fluorescence slope is -1.5e-05 (inactive).
For `COC(=O)CCN1CCC(C(N)=O)CC1`, the cell count in experiment [1] came out at 336. The inhibition was -6.3% (inactive) in experiment [1], -132% (inactive) in experiment [3], 1.78% (inactive) in experiment [7] and 6.83% (inactive) in experiment [8]. In experiment [2], the inhibition of aggregation was -4.2% (inactive). In addition, the nuclei count in experiment [2] is 107%; in experiment [3], 129%. The fluorescence slope was -0.437 (inactive) in experiment [4] and 0.00663 (inactive) in experiment [6]. For the same compound, the NADPH fluorescence slope in experiment [5] is 6.8e-05 (inactive).
Consider `O=S(=O)(c1ccccc1)N1CCN(C2CCCCCCC2)CC1`, for which the cell count in experiment [1] was determined as 221. In addition, the inhibition is 9.7% (inactive) in experiment [1], -53.1% (inactive) in experiment [3], -8.03% (inactive) in experiment [7] and -10% (inactive) in experiment [8]. Further, the inhibition of aggregation in experiment [2] was 9% (inactive). In addition, the nuclei count in experiment [2] is 80.6%; in experiment [3] it was 148%. Moreover, the figures for the fluorescence slope in experiment [4] and in experiment [6] were -0.479 (inactive) and 0.00309 (inactive), respectively. In experiment [5], the NADPH fluorescence slope was -1.1e-05 (inactive).
`O=C1CN(c2ccccc2F)C(=O)CN1c1ccccc1F`: in experiment [1], the cell count turned out to be 330. Also, the inhibition was -2.3% (inactive) in experiment [1], -61.6% (inactive) in experiment [3], 14.9% (inactive) in experiment [7] and 14.3% (inactive) in experiment [8]. The inhibition of aggregation in experiment [2] is -2.1% (inactive). The nuclei count stood at 97.5% in experiment [2] and 89.8% in experiment [3]. Moreover, the fluorescence slope in experiment [4] was -0.476 (inactive); in experiment [6], 0.00583 (inactive). In addition, the NADPH fluorescence slope in experiment [5] was -3.1e-05 (inactive).
In the case of `O=C(NCC1CCCO1)C1CC(c2ccc(Cl)c(Cl)c2)=NO1` (centres undefined), the cell count in experiment [1] was found to be 838. Further, the inhibition was -0.7% (inactive) in experiment [1], -247% (inactive) in experiment [3], 3.78% (inactive) in experiment [7] and -3.62% (inactive) in experiment [8]. Also, the inhibition of aggregation in experiment [2] was 4.4% (inactive). In addition, the nuclei count in experiment [2] turned out to be 103%; in experiment [3], 132%. Further, the fluorescence slope was -0.472 (inactive) in experiment [4] and 0.00536 (inactive) in experiment [6]. In addition, in experiment [5], the NADPH fluorescence slope was -3.1e-05 (inactive).
In the case of `COc1ccccc1-c1noc(-c2ccco2)n1`, the cell count in experiment [1] is 691. The inhibition in experiment [1] is 7.2% (inactive); in experiment [3], 6% (inactive); in experiment [7], -44.2% (inactive); in experiment [8], -96.7% (inactive). In experiment [2], the inhibition of aggregation is 16.8% (inactive). The nuclei count worked out at 82.3% in experiment [2] and 101% in experiment [3]. The fluorescence slope in experiment [4] is -0.554 (inactive); in experiment [6], 0.00616 (inactive). Moreover, in experiment [5], the NADPH fluorescence slope is -4.8e-05 (inactive).
`FC(F)(F)C(F)(F)C(F)(F)c1nnc2ccc(N3CCOCC3)nn12`: in experiment [1], the cell count was 420. Moreover, the inhibition in experiment [1] was 7.9% (inactive); in experiment [3] it was -41.2% (inactive); in experiment [7], -12% (inactive); in experiment [8], -3.61% (inactive). For the same compound, the inhibition of aggregation in experiment [2] was -8.6% (inactive). Also, the nuclei count in experiment [2] came to 102%; in experiment [3], 111%. The fluorescence slope in experiment [4] was -0.51 (inactive); in experiment [6], 0.0046 (inactive). Besides, in experiment [5], the NADPH fluorescence slope is 7.7e-05 (inactive).
Turning to `Cn1c(=O)[nH]c(=O)c2c1nc(N1CCNCC1)n2Cc1cccc2ccccc12`, the cell count in experiment [1] is 387. Moreover, the inhibition is 1.1% (inactive) in experiment [1], -83.1% (inactive) in experiment [3], 13.2% (inactive) in experiment [7] and 28.8% (inactive) in experiment [8]. Besides, the inhibition of aggregation in experiment [2] is 13.1% (inactive). Besides, the nuclei count stood at 99.6% in experiment [2] and 106% in experiment [3]. Also, the fluorescence slope in experiment [4] was -0.59 (inactive); in experiment [6], 0.00615 (inactive). Besides, the NADPH fluorescence slope in experiment [5] was -5.5e-05 (inactive).
As for `CCSc1nnc(NC(=O)c2nn(C(C)C)c(=O)c3ccccc23)s1`, the cell count in experiment [1] stood at 221. Moreover, the inhibition is 3.9% (inactive) in experiment [1], 31.6% (inactive) in experiment [3], 9.39% (inactive) in experiment [7] and 11.7% (inactive) in experiment [8]. Further, the inhibition of aggregation in experiment [2] is 15.4% (inactive). The nuclei count in experiment [2] is 71.5%; in experiment [3], 94%. The fluorescence slope in experiment [4] was -0.408 (inactive); in experiment [6], 0.00464 (inactive). In addition, the NADPH fluorescence slope in experiment [5] is -0.000337 (inactive).
For the compound `O=C1C=C(NCc2ccco2)C2(CCCCC2)O1`, the cell count in experiment [1] came out at 495. In addition, the inhibition was 7.6% (inactive) in experiment [1], -229% (inactive) in experiment [3], 17.4% (inactive) in experiment [7] and 20.2% (inactive) in experiment [8]. The inhibition of aggregation in experiment [2] was 0.6% (inactive). Also, the nuclei count in experiment [2] was determined as 97.5%; in experiment [3] it was 125%. Moreover, the fluorescence slope in experiment [4] was -0.569 (inactive); in experiment [6] it was 0.00577 (inactive). The NADPH fluorescence slope in experiment [5] was -5.7e-05 (inactive).
For `Cc1cc(NC(=O)Cn2cnc3c2c(=O)n(C)c(=O)n3C)n(-c2ccccc2)n1`, the cell count in experiment [1] was 580. Besides, the inhibition is -38.9% (inactive) in experiment [1], 22.7% (inactive) in experiment [3], 13.4% (inactive) in experiment [7] and 17% (inactive) in experiment [8]. Also, the inhibition of aggregation in experiment [2] was 1.1% (inactive). Moreover, the nuclei count in experiment [2] was determined as 99.2%; in experiment [3], 68.4%. Moreover, the fluorescence slope in experiment [4] was -0.33 (inactive); in experiment [6], 0.00675 (inactive). Besides, the NADPH fluorescence slope in experiment [5] is -8.3e-05 (inactive).
With `CCOC(=O)C(NC(=O)C1CCCN1C(=O)OCc1ccccc1)C(=O)OCC` (centres undefined), the cell count in experiment [1] turned out to be 586. For the same compound, the inhibition in experiment [1] is 7.2% (inactive); in experiment [3], -11% (inactive); in experiment [7], 20.4% (inactive); in experiment [8], 32% (inactive). Also, the inhibition of aggregation in experiment [2] was -1.6% (inactive). In addition, the figures for the nuclei count in experiment [2] and in experiment [3] were 105% and 97.9%, respectively. Besides, the values for the fluorescence slope in experiment [4] and in experiment [6] were -0.567 (inactive) and 0.00516 (inactive), respectively. Moreover, the NADPH fluorescence slope in experiment [5] is -1.7e-05 (inactive).
